Structures are written as SMILES.

Usually logP stands for the decadic logarithm of the partition coefficient of the neutral form, usually between octanol and water. The term EC50 denotes the concentration giving half of the maximal effect.

Data set [1] deals with Gamma-aminobutyric acid receptor subunit alpha-2/beta-2 (Homo sapiens) (UniProt P47870+P47869). Nature of the data set: Modulation of GABA Aalpha2beta2 receptor expressed in Xenopus laevis oocytes assessed as potentiation of GABA-induced chloride current at holding potential -70 mV by two-microelectrode voltage clamp technique relative to GABA. In kind it is cell-based. To be noted: Oocyte. In short, it runs like this: (§1)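 Oocytes were injected with α1, α2, α3 or α5 plus β2 cRNA at a 1:1 ratio and stored at 18 °C in ND96, pH 7.4. Enhancement was (I(GABA+compound)/IGABA)−1, and concentration-response data were Hill-fitted for EC50 and nH. Matched DMSO was ≤0.3%.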

In data set [2] the test system is Oocyte. Nature of the data set: Modulation of GABA alpha1beta2gamma2s receptor expressed in Xenopus laevis oocytes assessed as potentiation of GABA-induced chloride current at holding potential -70 mV at 10 uM by two-microelectrode voltage clamp technique in presence of 300 nM of Diazepam relative to GABA. In kind it is cell-based.
The subject of data set [3] is Oocyte. The data set is described as follows: Modulation of GABA alpha1beta2gamma2s receptor expressed in Xenopus laevis oocytes assessed as potentiation of GABA-induced chloride current at holding potential -70 mV at 10 uM by two-microelectrode voltage clamp technique relative to GABA. In kind it is cell-based.
For data set [4], the target named is GABA-A receptor; GABA-A site (alpha1/beta2 interface) (Homo sapiens) (UniProt P14867+P47870). Nature of the data set: Modulation of GABA Aalpha1beta2 receptor expressed in Xenopus laevis oocytes assessed as potentiation of GABA-induced chloride current at holding potential -70 mV by two-microelectrode voltage clamp technique relative to GABA. Format: cell-based. The note with it: Oocyte. In short, it runs like this: as §1

Data set [5] is described as follows: Octanol-water partition coefficient, log P of the compound. Format: physicochemical. The note with it: read-out: logP.
The target in data set [6] is Gamma-aminobutyric acid receptor subunit alpha-5/beta-2 (Homo sapiens) (UniProt P47870+P31644). Nature of the data set: Modulation of GABA Aalpha5beta2 receptor expressed in Xenopus laevis oocytes assessed as potentiation of GABA-induced chloride current at holding potential -70 mV by two-microelectrode voltage clamp technique relative to GABA. In kind it is cell-based. The note with it: Oocyte. The essentials:
as §1

For data set [7], the target named is T1, GABA-A receptor alpha-1/beta-3 (Homo sapiens, UniProt P14867+P28472).
T1 sequence (P14867 whole entry): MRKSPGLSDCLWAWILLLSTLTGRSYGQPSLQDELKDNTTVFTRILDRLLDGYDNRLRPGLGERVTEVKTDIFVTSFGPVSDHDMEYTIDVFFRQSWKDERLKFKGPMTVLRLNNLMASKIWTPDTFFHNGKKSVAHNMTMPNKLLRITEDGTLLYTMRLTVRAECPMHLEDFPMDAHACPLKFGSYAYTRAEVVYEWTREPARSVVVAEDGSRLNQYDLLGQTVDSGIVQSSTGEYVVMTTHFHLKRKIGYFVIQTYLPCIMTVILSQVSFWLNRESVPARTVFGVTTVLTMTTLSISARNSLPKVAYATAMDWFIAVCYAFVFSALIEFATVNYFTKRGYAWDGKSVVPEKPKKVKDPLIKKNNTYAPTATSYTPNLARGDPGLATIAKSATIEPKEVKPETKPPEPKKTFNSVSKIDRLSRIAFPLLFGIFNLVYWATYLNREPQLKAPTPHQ
T1 sequence (P28472 whole entry): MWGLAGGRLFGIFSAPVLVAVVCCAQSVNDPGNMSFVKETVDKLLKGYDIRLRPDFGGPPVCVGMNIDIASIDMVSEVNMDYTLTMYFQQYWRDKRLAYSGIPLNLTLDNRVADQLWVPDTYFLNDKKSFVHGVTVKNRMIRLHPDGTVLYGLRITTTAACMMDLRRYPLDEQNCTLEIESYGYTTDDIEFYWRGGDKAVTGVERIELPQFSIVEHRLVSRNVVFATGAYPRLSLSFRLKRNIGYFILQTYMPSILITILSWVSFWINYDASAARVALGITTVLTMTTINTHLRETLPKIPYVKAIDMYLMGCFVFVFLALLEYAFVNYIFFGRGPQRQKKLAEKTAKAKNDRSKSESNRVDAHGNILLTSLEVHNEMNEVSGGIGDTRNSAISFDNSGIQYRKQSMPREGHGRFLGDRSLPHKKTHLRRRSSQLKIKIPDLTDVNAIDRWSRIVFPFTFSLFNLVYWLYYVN
The data set is described as follows: Modulation of GABA Aalpha1beta3 receptor expressed in Xenopus laevis oocytes assessed as potentiation of GABA-induced chloride current at holding potential -70 mV by two-microelectrode voltage clamp technique. Format: cell-based, Oocyte.

For data set [8], the target named is Gamma-aminobutyric acid receptor subunit alpha-1/ beta-1 (Homo sapiens) (UniProt P14867+P18505). The data set is described as follows: Modulation of GABA Aalpha1beta1 receptor expressed in Xenopus laevis oocytes assessed as potentiation of GABA-induced chloride current at holding potential -70 mV by two-microelectrode voltage clamp technique relative to GABA. Format: cell-based. To be noted: Oocyte. The essentials: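 Stage V–VI female Xenopus oocytes were defolliculated with collagenase and injected with α1 and β1 cRNA at a 3:1 ratio. Oocytes were held at 18 °C in ND96, pH 7.4. Enhancement was (I(GABA+compound)/IGABA)−1, and EC50 and nH came from Hill fits. DMSO was ≤0.3% and matched in controls.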

As for `C=CCc1ccc(O)c(-c2ccc(O)c(CC=C)c2)c1` [HONOKIOL], the Smax in data set [1] is 1130%; in data set [4] it was 1030%; in data set [6] it was 347%; in data set [8], 260%. In addition, the Activity in data set [2] is 244%; in data set [3], 101%. Moreover, in data set [5], the logP is 5.16. Besides, the 50% effective concentration (EC50) in data set [7] is 59.6 µM.

(Values after ChEMBL document CHEMBL1811845, “Modulation of GABAA-receptors by honokiol and derivatives: subtype selectivity and structure-activity relationship” (J Med Chem, 2011).)
